High-throughput results from PubChem.
Compounds with a hit are over-represented: about 2.6% of the library has one in this group of screens.
FN deposition inh: inhibitors of fibronectin matrix deposition, primary screen, AH1F cells, Alexa488-fibronectin fluorescence, plate reader; AH1F fibroblasts, overnight; inhibition, % at 12.6 µM; actives 0.086% (n = 350,000); AID 743247, 2014;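 active = mean inhibition across replicates of 30% or more, regardless of how many single replicates reach that level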;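 note: positive control wells lacked labelled fibronectin entirely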
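Measured by – fluorescence 485/525 nm · System – AH1F fibroblast monolayer, labelled fibronectin deposition · Amount – 10000 cells per well · Buffer or medium – serum-reduced DMEM (2% serum) · Doses – single dose, pinned · Also added – fluorescent fibronectin at 24 nM final · Schedule – 1 h cell attachment, overnight exposure to compound and label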
Env fusion inh: inhibitors of HIV-1 Env-driven cell-cell fusion, primary screen, HeLa-JRFL effector, CEM21 target cells, luciferase | inhibition, % at 12.3 µM | actives 1.1% (n = 360,000) | AID 651610, 2012;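 active = mean replicate inhibition score of at least 50 and every replicate individually at or above 50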;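 note: 0% = plate neutral controls and 100% = maraviroc near 300 nM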
S100A4 inh HTS: inhibitors of S100A4-myosin IIA peptide binding, primary screen, biochemical, fluorescence polarization, TAMRA-MyoIIA peptide; Protein S100-A4 (Homo sapiens), P26447; actives 0.14% (n = 360,000); inhibition, % at 10.7 µM;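 active = mean inhibition of at least 70% across replicates, with every replicate also reaching that level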
Target sequence (P26447 whole entry, looked up): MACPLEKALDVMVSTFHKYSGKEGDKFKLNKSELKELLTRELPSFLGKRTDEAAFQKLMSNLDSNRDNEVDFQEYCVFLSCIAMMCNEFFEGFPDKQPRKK
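Assay system: human S100A4 monomer with TAMRA-labelled myosin IIA peptide / Buffer or medium: Calcium-containing HEPES buffer, pH 7.2 / Reagent: TAMRA-labelled myosin IIA heavy-chain peptide probe, 5 nM / Compound: one dose per compound / Timing: polarization read 5 min after assay mix addition, stable 5–60 min / Benchmarks: neutral control DMSO, positive control TFP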
rRNA inh HTS: reduced GFP signal of wild-type E. coli, primary screen, bacterial rRNA inhibitor project, GFP/RFP fluorescence, OD600, single point; E. coli WT GFP vs humanized-ribosome RFP mutants, 24 h; hits give low values; DMSO median 0, no signal -100; GFP signal change (wild-type ribosome), % (test concentration not listed); actives 1.6% (n = 350,000);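 active = significant combined selectivity score with lowered wild-type GFP, culture density cut under 30%, mutant RFP and density less affected; inactive = any of these conditions unmet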
miR-122 sensor: miR-122 Renilla sensor signal increase in Huh7, primary screen, miR-122 inhibitor project, cell-based, single point, plate reader; Huh7 miR-122 Renilla luciferase sensor, 48 h; neutral wells = 0, positive control = 100; activation (reporter increase), % at 12.5 µM; actives 0.3% (n = 340,000); AID 602342, 2012;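 active = mean replicate activation score at least 90 and every replicate individually at or above 90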;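 note: higher luciferase means less miR-122 activity so hits act as miR-122 inhibitors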
Vif imaging: HIV Vif self-association inhibitors, primary screen, imaging, HEK293T, single point | HEK293T cells, Vif self-association by quenched fluorescence, 24 h | inhibition, % at 7.49 µM | actives 0.35% (n = 340,000); in the data active = inhibition above about 50%, passing the limit was not always enough
* = called active by the depositor; u = inconclusive; x = no result shown; [ ] = remark or other dose.

SMILES | FN deposition inh | Env fusion inh | S100A4 inh HTS | rRNA inh HTS | miR-122 sensor | Vif imaging
c1ccc(Cn2c(-c3ccccc3)c[n+]3c2SCCC3)cc1 | -7.9 | 9.2 | 8.1 | -45.3* | 1.3 | -2.3
Cc1csc2c(=O)sc(NC(=O)c3ccco3)nc12 | -17.7 | -10.3 | -5.0 | -3.0 | 117.3* | -10.2
CC(=O)c1cccc(NS(=O)(=O)c2csc(C(N)=O)c2)c1 | 0.7 | 6.0 | -1.7 | 11.8 | 60.9 | -5.1
C[C@H](CO)N1C[C@H](C)[C@@H](CN(C)C(=O)Nc2ccc3c(c2)OCO3)Oc2c(NC(=O)CCCCCC(=O)Nc3ccccc3N)cccc2C1=O | 6.2 | x | -0.1 | 2.3 | -12.2[16.7 µM] | x
COc1ccc(NC(=O)CN(C)C(=O)CSc2ccc(Br)cc2)cc1 | 4.6 | -0.4 | -1.5 | -30.2* | x | 9.9
CCCN(C)C[C@@H]1OCCCC[C@@H](C)Oc2ccc(NS(=O)(=O)c3ccc(C)cc3)cc2C(=O)N([C@H](C)CO)C[C@H]1C | x | 2.0[16.7 µM] | x | -3.0 | -6.9[16.7 µM] | x
COc1cccc(CN2C[C@@H]3N[C@H](C2)C3c2ccc(-c3ccccc3OC)cc2)c1 (stereo partly specified) | -1.7 | x | 16.8 | -59.3 | x | x
CC(=O)Oc1ccccc1/C=C/c1nc2ccccc2c(=O)o1 | -0.3 | 23.5 | -6.5 | 11.4 | 10.2 | -2.7
O=C(CSc1nc2ccccc2c(=O)n1-c1ccccc1)N1CCc2ccccc2C1 | x | x | x | x | -5.5 | -4.9
COc1ccc(CNC(=O)/C=C/[C@H]2O[C@@H](n3cnc4c(NC(=O)c5ccccc5)ncnc43)[C@H](O)[C@@H]2O)cc1 | -5.7 | 13.4 | 2.8 | 2.1 | -0.4 | u
CCN(c1ccc(OC)cc1)S(=O)(=O)c1cc(-c2cc(C)no2)ccc1OC | -8.8 | 1.2 | 0.0 | -31.0* | 11.0 | -6.4
CCC(C)N(C(=O)COC(=O)c1cc([N+](=O)[O-])ccc1N)C1CCS(=O)(=O)C1 (stereo unspecified) | x | 70.5* | 0.3 | 20.3 | -11.0 | -34.7
S=C(NN=C1CCCCC1=NNC(=S)N1CCOCC1)N1CCOCC1 | -11.6 | 66.8* | -4.9 | x | x | x
C[C@H](CO)N1C[C@H](C)[C@H](CN(C)Cc2ccccn2)Oc2ncc(C#C[C@@H](C)O)cc2C1=O | x | -27.3[16.7 µM] | -17.3 | 2.5 | 1.7[16.7 µM] | x
COCC(=O)N1CCC2(CC1)CN(S(C)(=O)=O)[C@@H](CO)c1c2c2ccc(OC)cc2n1C | x | x | x | -0.8 | x | x
C[C@H]1CN([C@@H](C)CO)C(=O)c2cc(NC(=O)NC3CCCCC3)ccc2O[C@H]1CN(C)Cc1ccc2c(c1)OCO2 | x | 6.2[16.7 µM] | 4.6 | -1.4 | -2.1[16.7 µM] | x
O=C(C1CC1)N1C[C@@H]2[C@H](c3ccccc31)[C@@H](CO)N2C(=O)c1ccccc1F | 9.0 | x | x | 0.4 | x | x
CC(=O)n1cc(/C=N/NC(=O)c2ccccc2O)c2ccccc21 | 1.1 | -6.1 | 1.0 | -25.4* | x | -20.3
Cc1ccc(S(=O)(=O)Nc2ccc(NC(=O)c3c(F)c(F)c(F)c(F)c3F)cc2)cc1 | 2.2 | 5.9 | -0.5 | -25.6* | x | -2.4
Oc1ccc(-c2csc(-c3ccccc3)n2)cc1O | x | x | 0.1 | -33.6* | -13.6 | x
C[C@@H]1CCCCO[C@@H](CN(C)S(C)(=O)=O)[C@H](C)CN([C@@H](C)CO)C(=O)c2cc(NC(=O)CCC(F)(F)F)ccc2O1 | x | -16.2[16.7 µM] | 5.2 | -2.8 | -3.7[16.7 µM] | x
C[C@H](CO)N1C[C@H](C)[C@H](CN(C)C(=O)Nc2ccc(F)cc2)Oc2c(NS(=O)(=O)c3ccc(F)cc3)cccc2C1=O | x | -62.2[16.7 µM] | -0.2 | -6.9 | -6.0[16.7 µM] | x
O=S(=O)(N/N=C1/CC(c2ccccc2)Oc2ccccc21)c1ccccc1 (stereo unspecified) | -2.0 | -20.1 | -7.8 | -12.5* | x | -2.0
O=C(NC(=S)Nc1ccccc1N1CCOCC1)c1cccs1 | 0.1 | -7.0 | 0.0 | -29.0* | x | -4.1
O=C(Cc1cccc(NC(=O)C2CCN(C(=O)C3CCCC3)CC2)c1)Nc1cccc(C(=O)N2CCCC2)c1 | -30.5 | 14.2 | -4.1 | -20.9* | -2.4 | x
SMILES | FN deposition inh | Env fusion inh | S100A4 inh HTS | rRNA inh HTS | miR-122 sensor | Vif imaging
CC(C)Nc1nnc(SCC(=O)Nc2ccc3c(c2)C(=O)c2ccccc2C3=O)s1 | x | x | x | x | 2.8 | -7.2
O=C(N/N=C/c1cn(Cc2cccc(F)c2)c2ccccc12)c1cc(O)cc(O)c1 | 5.3 | x | -3.5 | -24.2* | x | -5.6
COc1ncc(-c2cccc3nccn23)c(OC)n1 | x | -21.8 | 1.8 | 7.9 | -0.6 | 3.4
CC1(C)C(=O)C2(CCCCC2)C(=O)OC1c1cccn1-c1ccc([N+](=O)[O-])cc1 (stereo unspecified) | x | 72.1* | -1.4 | 19.1 | x | 6.2
COc1cc(NCCCNC(C)C)c2nccc(C)c2c1 | -5.9 | -0.1 | 12.8 | 19.4 | -0.1 | 67.4*
Cc1sc(NC(=O)c2ccco2)c(C(c2cccnc2)N2CCC(C)CC2)c1C (stereo unspecified) | -2.9 | 62.1* | x | x | -19.8 | -13.5
COc1ccc(NC(=O)Nc2cccc3c2O[C@H](CN(C)Cc2ccc(Oc4ccccc4)cc2)[C@H](C)CN([C@@H](C)CO)C3=O)cc1 | x | -1.0[16.7 µM] | -7.1 | -0.4 | -8.0[16.7 µM] | x
CN(C)S(=O)(=O)c1ccc(C(=O)Nc2nc(-c3cccs3)cs2)cc1 | 9.9 | 76.4* | -0.9 | 0.2 | -11.3 | -27.9
C[C@@H]1CN([C@H](C)CO)C(=O)c2cc(NS(C)(=O)=O)ccc2O[C@@H](C)CCCCO[C@H]1CN(C)S(=O)(=O)c1cccs1 | x | -6.8[16.7 µM] | 6.5 | -3.0 | 20.3[16.7 µM] | x
CCC(=O)N1CC2(CN(Cc3ccncc3)C2)c2c(n(C)c3cc(OC)ccc23)[C@H]1CO | x | x | -5.8 | -0.8 | x | x
Cc1ccccc1C(=O)NC(CC(C)C)C(=O)Nc1ccc(S(N)(=O)=O)cc1 (stereo unspecified) | 5.5 | 6.9 | 1.6 | -24.1* | -2.7 | 1.9
Cc1cccc(COC[C@H](CC(C)C)N2CCN(C(=O)c3ccc(C(C)(C)C)cc3)CCC2=O)c1 | x | -2.6 | -10.6 | 2.0 | x | x
C[C@H]1C=C(C(=O)N2CCN(Cc3ccccc3)CC2)O[C@@H](OCc2ccc(CO)cc2)C1 | x | -19.6[16.7 µM] | -11.1 | x | x | x
C[C@@H]1CN([C@@H](C)CO)C(=O)c2cc(NC(=O)Cc3ccccc3)ccc2O[C@@H](C)CCCCO[C@H]1CN(C)Cc1ccc(C(F)(F)F)cc1 | x | 63.9*[16.7 µM] | x | -0.2 | -8.3[16.7 µM] | x
